Experimental data from ChEMBL document CHEMBL1938314, “Electrochemical and spectroscopic investigations of isoniazide and its analogs with ds.DNA at physiological pH: evaluation of biological activities” (Eur J Med Chem, 2012).
In brackets after ≈: the same amount, converted by molar mass. Activity calls are given as the source filed them. The calls are words filed in the database; no cut-off is given here.

What was measured:
[1] = system: Bordetella bronchiseptica; assay: Antibacterial activity against Bordetella bronchiseptica ATCC 10580 at 1 mg/ml after 24 hrs by agar well diffusion method; type: functional; settings: for zone of inhibition at 1000 µg/mL: ATCC 10580, 24 h, read-out: DIZ
Outline: (§1)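 Agar well diffusion. Strains grown in LB at 37 °C for 24 h; 0.75 ml broth culture seeded into 75 ml nutrient agar. 8 mm wells received 100 µl of sample at 1 mg/ml in DMSO. Incubated 37 °C for 24 h; inhibition zone diameter measured in mm. DMSO negative control; roxithromycin and cefixime (1 mg/ml) positive controls.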

Klebsiella aerogenes [2] = assay: Antibacterial activity against Enterobacter aerogenes ATCC 13048 at 1 mg/ml after 24 hrs by agar well diffusion method; type: functional; settings: for zone of inhibition at 1000 µg/mL: ATCC 13048, 24 h, read-out: DIZ; outline: as §1
Salmonella typhi [3] = assay: Antibacterial activity against Salmonella typhi ATCC 6539 at 1 mg/ml after 24 hrs by agar well diffusion method; type: functional, Salmonella enterica subsp. enterica serovar Typhi; settings: for zone of inhibition at 1000 µg/mL: Salmonella enterica, ATCC 6539, 24 h, read-out: DIZ; for diameter of the inhibition zone (DIZ): Salmonella enterica subsp. enterica serovar Typhi
Outline: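 Agar well diffusion. S. typhi ATCC 6539 grown in LB at 37 °C for 24 h, 0.75 ml broth culture seeded into 75 ml nutrient agar. 8 mm wells received 100 µl of sample at 1 mg/ml in DMSO. Plates incubated 37 °C for 24 h and inhibition zone diameter measured in mm. DMSO as negative control; roxithromycin and cefixime (1 mg/ml) as positive controls.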

Escherichia coli [4] = assay: Antibacterial activity against Escherichia coli ATCC 15224 at 1 mg/ml after 24 hrs by agar well diffusion method; type: functional; settings: for zone of inhibition at 1000 µg/mL: ATCC 15224, 24 h, read-out: DIZ; outline: as §1
Micrococcus luteus [5] = assay: Antibacterial activity against Micrococcus luteus ATCC 10240 at 1 mg/ml after 24 hrs by agar well diffusion method; type: functional; settings: for zone of inhibition at 1000 µg/mL: ATCC 10240, 24 h, read-out: DIZ; outline: as §1
Staphylococcus aureus [6] = assay: Antibacterial activity against Staphylococcus aureus ATCC 6538 at 1 mg/ml after 24 hrs by agar well diffusion method; type: functional; settings: for zone of inhibition at 1000 µg/mL: ATCC 6538, 24 h, read-out: DIZ; outline: as §1
Nucleic Acid [7] = assay: Binding affinity to chicken blood dsDNA assessed as hyperchromic effect at 1.1 x 10 '-4 M at pH 4.7 by UV-spectroscopy; type: nucleic-acid assay; settings: Gallus gallus
Outline: (§2)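 Chicken blood DNA (A260/A280 >1.8) quantified at 260 nm (ε 6600). Compound held at 1.1 × 10^-4 M; DNA titrated 10–50 µM in acetate pH 4.7 or phosphate pH 7.4 buffer at 37 °C; UV absorbance recorded. Kb taken as intercept/slope of A0/(A−A0) vs 1/[DNA] (Benesi–Hildebrand); ΔG = −RTlnKb.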

Nucleic Acid [8] = assay: Binding affinity to chicken blood dsDNA assessed as hyperchromic effect at 1.1 x 10 '-4 M at pH 7.4 by UV-spectroscopy; type: nucleic-acid assay; settings: Gallus gallus; outline: as §2
Nucleic Acid [9] = assay: Binding affinity to chicken blood dsDNA at pH 4.7 by UV-spectroscopy; type: nucleic-acid assay; settings: Gallus gallus; outline: as §2
Nucleic Acid [10] = assay: Binding affinity to chicken blood dsDNA at pH 7.4 by UV-spectroscopy; type: nucleic-acid assay; settings: Gallus gallus; outline: as §2
Nucleic Acid [11] = assay: Binding affinity to chicken blood dsDNA at pH 4.7 by cyclic voltammetry; type: nucleic-acid assay; settings: Gallus gallus
Outline: (§3)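 Cyclic voltammetry at glassy carbon electrode vs SCE. Compound 1 mM in acetate pH 4.7 or phosphate pH 7.4 buffer at 37 °C, argon-purged 10–15 min. Scanned −1 to +1.5 V at 100 mV/s before and after chicken blood DNA (10–50 µM final). Peak current decrease and Ep shift recorded; Kb derived from current decrease.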

Nucleic Acid [12] = assay: Binding affinity to chicken blood dsDNA at pH 7.4 by cyclic voltammetry; type: nucleic-acid assay; settings: Gallus gallus; outline: as §3
[13] = system: Bordetella bronchiseptica; assay: Antibacterial activity against Bordetella bronchiseptica ATCC 10580 after 24 hrs by agar well diffusion method; type: functional; settings: ATCC 10580, 24 h
Outline: (§4)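 MIC by agar well diffusion with serial dilutions. Strains grown in LB at 37 °C for 24 h. 0.75 ml broth culture mixed into 75 ml nutrient agar and poured; 8 mm wells cut, filled with test sample in DMSO. Plates incubated 37 °C for 24 h. DMSO served as negative control, roxithromycin and cefixime as positive controls.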

Klebsiella aerogenes [14] = assay: Antibacterial activity against Enterobacter aerogenes ATCC 13048 after 24 hrs by agar well diffusion method; type: functional; settings: ATCC 13048, 24 h; outline: as §4
Salmonella typhi [15] = assay: Antibacterial activity against Salmonella typhi ATCC 6539 after 24 hrs by agar well diffusion method; type: functional, Salmonella enterica subsp. enterica serovar Typhi; settings: Salmonella enterica, ATCC 6539, 24 h
Escherichia coli [16] = assay: Antibacterial activity against Escherichia coli ATCC 15224 after 24 hrs by agar well diffusion method; type: functional; settings: ATCC 15224, 24 h; outline: as §4
Micrococcus luteus [17] = assay: Antibacterial activity against Micrococcus luteus ATCC 10240 after 24 hrs by agar well diffusion method; type: functional; settings: ATCC 10240, 24 h; outline: as §4
Staphylococcus aureus [18] = assay: Antibacterial activity against Staphylococcus aureus ATCC 6538 after 24 hrs by agar well diffusion method; type: functional; settings: ATCC 6538, 24 h; outline: as §4
Nucleic Acid [19] = assay: Antioxidant activity against OH-radical-induced oxidative Escherichia coli pBR322 damage at 10 to 100 ug/ml incubated for 1 hr in dark by agarose gel electrophoresis; type: nucleic-acid assay
Outline: (§5)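 pBR322 plasmid diluted in 50 mM phosphate buffer. 15 µl reactions held diluted plasmid, test compound (1000, 100 or 10 µg/ml), 2 mM FeSO4 and 30% H2O2. Incubated 37 °C for 1 h in dark. Controls: plasmid plus FeSO4/H2O2, and untreated plasmid. Run on 1% agarose in TBE, ethidium bromide stained; supercoiled band intensity compared with control.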

Nucleic Acid [20] = assay: Enhancement of OH-radical-induced oxidative Escherichia coli pBR322 damage at 1000 ug/ml incubated for 1 hr in dark by agarose gel electrophoresis; type: nucleic-acid assay; outline: as §5
Artemia = assay: Cytotoxicity against brine shrimps after 24 hr; type: functional; settings: read-out: LD50 (the source's name)
Outline: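 Brine shrimp lethality. Artemia salina hatched 48 h at room temperature in aerated artificial sea water (sea salt 38 g/l). Ten active nauplii per vial in 5 ml sea water with compound at 10, 100 and 1000 µg/ml final. Survivors counted after 24 h, run in triplicate. LD50 derived by Finney analysis.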

Nucleic Acid [21] = assay: Binding affinity to chicken blood dsDNA assessed as shift in Ep/mv at 1 x 10 '-3 M at pH 4.7 by cyclic voltammetry; type: nucleic-acid assay; settings: Gallus gallus; outline: as §3
Nucleic Acid [22] = assay: Binding affinity to chicken blood dsDNA assessed as shift in Ep/mv at 1 x 10 '-3 M at pH 7.4 by cyclic voltammetry; type: nucleic-acid assay; settings: Gallus gallus; outline: as §3
Nucleic Acid [23] = assay: Binding affinity to chicken blood dsDNA assessed as decrease in current at 1 x 10 '-3 M at pH 4.7 by cyclic voltammetry; type: nucleic-acid assay; set-up: scale not given: the % may be the effect or the level left; settings: Gallus gallus; outline: as §3
Nucleic Acid [24] = assay: Binding affinity to chicken blood dsDNA assessed as decrease in current at 1 x 10 '-3 M at pH 7.4 by cyclic voltammetry; type: nucleic-acid assay; set-up: scale not given: the % may be the effect or the level left; settings: Gallus gallus; outline: as §3
Nucleic Acid [25] = assay: Antioxidant activity against OH-radical-induced oxidative Escherichia coli pBR322 damage at 100 to 1000 ug/ml incubated for 1 hr in dark by agarose gel electrophoresis; type: nucleic-acid assay; outline: as §5
Nucleic Acid [26] = assay: Antioxidant activity against OH-radical-induced oxidative Escherichia coli pBR322 damage at 10 ug/ml incubated for 1 hr in dark by agarose gel electrophoresis; type: nucleic-acid assay; outline: as §5
Nucleic Acid [27] = assay: Antioxidant activity against OH-radical-induced oxidative Escherichia coli pBR322 damage at 10 to 1000 ug/ml incubated for 1 hr in dark by agarose gel electrophoresis; type: nucleic-acid assay; outline: as §5

| Compound | zone of inhibition at 1000 µg/mL [1] [mm] | zone of inhibition at 1000 µg/mL (Klebsiella aerogenes [2]) [mm] | zone of inhibition at 1000 µg/mL (Salmonella typhi [3]) [mm] | zone of inhibition at 1000 µg/mL (Escherichia coli [4]) [mm] | zone of inhibition at 1000 µg/mL (Micrococcus luteus [5]) [mm] | zone of inhibition at 1000 µg/mL (Staphylococcus aureus [6]) [mm] | Activity (Nucleic Acid [7]) | Activity (Nucleic Acid [8]) | Kb (Nucleic Acid [9]) [×10⁴ /M] | Kb (Nucleic Acid [10]) [×10⁴ /M] | Kb (Nucleic Acid [11]) [×10⁴ /M] | Kb (Nucleic Acid [12]) [×10⁴ /M] | LC50 (Artemia) [µg/mL] | Activity (Nucleic Acid [21]) | Activity (Nucleic Acid [22]) | Activity (Nucleic Acid [23]) [%] | Activity (Nucleic Acid [24]) [%] | diameter of the inhibition zone (DIZ) [1] | diameter of the inhibition zone (DIZ) (Klebsiella aerogenes [2]) | diameter of the inhibition zone (DIZ) (Salmonella typhi [3]) | other results |
| --- | --- | --- | --- | --- | --- | --- | --- | --- | --- | --- | --- | --- | --- | --- | --- | --- | --- | --- | --- | --- | --- |
| C=CC1=C(C(=O)O)N2C(=O)[C@@H](NC(=O)/C(=N\OCC(=O)O)c3csc(N)n3)[C@H]2SC1 [CEFIXIME] | 38.5 | 16.1 | 34.3 | 40.5 | 38.7 | 39.1 | – | – | – | – | – | – | – | – | – | – | – | – | – | – | – |
| NNC(=O)c1ccc(O)cc1O | 18.2 | 15.3 | 24.6 | 25.1 | 18.2 | 13.4 | Active | Active | 2.02 | 1.24 | 3.13 | 1.31 | 419 (≈ 2490 µM) | 20 | 37 | 29.2 | 26.1 | – | – | – | MIC [13]: 800 µg/mL (≈ 4760 µM); MIC (Klebsiella aerogenes [14]): 800 µg/mL (≈ 4760 µM); MIC (Salmonella typhi [15]): 100 µg/mL (≈ 595 µM); MIC (Escherichia coli [16]): 100 µg/mL (≈ 595 µM); MIC (Micrococcus luteus [17]): 800 µg/mL (≈ 4760 µM); MIC (Staphylococcus aureus [18]): 200 µg/mL (≈ 1190 µM); Activity (Nucleic Acid [19]): Active; Activity (Nucleic Acid [20]): Toxic |
| NNC(=O)c1cnccn1 [PYRAZINE CARBOXYLIC ACID HYDRAZIDE] | – | – | – | – | – | – | Active | Active | 1.6 | 1.1 | 1.7 | 1.21 | 313 (≈ 2260 µM) | 44 | 51 | 75 | 33.3 | inactive | inactive | inactive | diameter of the inhibition zone (DIZ) (Escherichia coli [4]): inactive; diameter of the inhibition zone (DIZ) (Micrococcus luteus [5]): inactive; diameter of the inhibition zone (DIZ) (Staphylococcus aureus [6]): inactive; Activity (Nucleic Acid [25]): Active; Activity (Nucleic Acid [26]): inactive |
| NNC(=O)c1ccncc1 [ISONIAZID] | – | – | – | – | – | – | Active | Active | 1.6 | 1.42 | 2.03 | 1.6 | 1070 (≈ 7840 µM) | 51 | 8 | 50.8 | 77.1 | inactive | inactive | inactive | diameter of the inhibition zone (DIZ) (Escherichia coli [4]): inactive; diameter of the inhibition zone (DIZ) (Micrococcus luteus [5]): inactive; diameter of the inhibition zone (DIZ) (Staphylococcus aureus [6]): inactive; Activity (Nucleic Acid [27]): Active |
| CC[C@H]1OC(=O)[C@H](C)[C@@H](O[C@H]2C[C@@](C)(OC)[C@@H](O)[C@H](C)O2)[C@H](C)[C@@H](O[C@@H]2O[C@H](C)C[C@H](N(C)C)[C@H]2O)[C@](C)(O)C[C@@H](C)/C(=N\OCOCCOC)[C@H](C)[C@@H](O)[C@]1(C)O [ROXITHROMYCIN] | 18.2 | 31.2 | 27.9 | 18.1 | 30.2 | 32 | – | – | – | – | – | – | – | – | – | – | – | – | – | – | – |
